According to ChEMBL document CHEMBL4270600, “Pyrazinyl ureas revisited: 1-(3-(Benzyloxy)pyrazin-2-yl)-3-(3,4-dichlorophenyl)urea, a new blocker of Aβ-induced mPTP opening for Alzheimer's disease” (Eur J Med Chem, 2018):

Tests used:
[1] = target: Peptidyl-prolyl cis-trans isomerase F, mitochondrial (Mus musculus) (UniProt Q99KR7); assay: Blockade of amyloid beta (1 to 42)-induced cypD-mediated mPTP opening in mouse HT22 cells assessed as green to red fluorescence ratio at 5 uM preincubated for 10 mins followed by amyloid beta (1 to 42) addition measured at 1 hr time interval for 3 hrs by JC-1 staining based fluorescence assay (reference value: 100%); assay type: cell-based
Outline: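 HT-22 mouse hippocampal cells were grown in DMEM with 10% FBS and seeded at 30,000/well the day before. They were loaded with 7.5 μM JC-1 (final) in phenol red-free Opti-MEM for 1 h 15 min at 37 °C, then PBS-washed. Test agent at 5 μM in Opti-MEM was added for 10 min at 37 °C, then 5 μM Aβ1–42 solution. Red (ex 530/em 580) and green (ex 485/em 530) fluorescence was read hourly for 3 h. The green/red ratio was expressed as percent change normalized to vehicle control (100%), from duplicate averages.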

HT-22 [2] = assay: Induction of mitochondrial energy production impairment in mouse HT22 cells assessed as ATP production at 5 uM after 7 hrs by luciferase reporter gene assay relative to control; assay type: cell-based; conditions: ht-22, 7 h
Outline: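 HT-22 cells were seeded at 10,000/well the day before. Test agent was added as a 10 μM solution (25 μL) without Aβ and incubated 7 h at 37 °C. Cells were PBS-washed and lysed in 1% Triton X-100/TBST, and protein was measured by BCA. Equal lysate amounts were assayed for ATP by luciferase kit. Levels were expressed relative to vehicle control, from duplicate averages.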

HT-22 [3] = assay: Neuroprotection against amyloid beta (1 to 42)-induced deterioration of mitochondrial ATP production in mouse HT22 cells assessed as ATP recovery at 5 uM preincubated for 10 mins followed by amyloid beta (1 to 42) addition and measured after 7 hrs by luciferase reporter gene assay relative to control; assay type: functional
Outline: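 HT-22 cells were seeded at 10,000/well the day before. Test agent was added as a 10 μM solution (25 μL) for 10 min at 37 °C, then 25 μL of 10 μM Aβ1–42 solution, followed by 7 h at 37 °C. Lysates (1% Triton X-100/TBST) were equalized by BCA protein and assayed for ATP with a luciferase kit. Vehicle control was subtracted, and percent recovery was calculated against Aβ-treated vehicle control, from duplicate averages.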

[4] = Cytotoxicity against mouse HT22 cells assessed as cell viability at 5 uM after 24 hrs by MTT assay relative to control; assay type: cell-based, HT-22; conditions: read-out: Activity
Outline: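 HT-22 cells were seeded at 5000/well and treated with 5 μM test agent for 24 h at 37 °C. MTT was added for 2 h at 37 °C. Formazan was dissolved in 10% Triton X-100 in isopropanol with 0.1 M HCl for 1 h at room temperature. Absorbance was read at 570 nm, vehicle control subtracted, and viability expressed as percent of control, from duplicate averages.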

[5] = target: Voltage-gated inwardly rectifying potassium channel KCNH2 (Homo sapiens, UniProt Q12809); assay: Displacement of [3H]-astemizole from human ERG expressed in HEK293 cell membranes after 1 hr by microbeta counting method
Outline: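 Radioligand binding used 2.5 µg HEK-293 membranes expressing human ERG in 50 mM Hepes pH 7.4, 60 mM KCl, 0.1% BSA, with 4 nM [³H]astemizole. Incubation was 1 h at room temperature, followed by filtration through PEI-presoaked filtermat and scintillation counting. Non-specific binding was defined with 0.1 µM astemizole. Each competitor was tested at 5–6 concentrations in duplicate tubes, with isotherms from two assays.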

Chain of Peptidyl-prolyl cis-trans isomerase F, mitochondrial (Mus musculus) (Q99KR7 whole entry): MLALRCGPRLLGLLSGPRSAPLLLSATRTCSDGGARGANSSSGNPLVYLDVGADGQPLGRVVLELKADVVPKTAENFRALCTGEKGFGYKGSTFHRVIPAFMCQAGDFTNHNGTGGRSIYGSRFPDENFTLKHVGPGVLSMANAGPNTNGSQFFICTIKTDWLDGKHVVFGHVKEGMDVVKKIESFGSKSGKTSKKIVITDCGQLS
Chain of Voltage-gated inwardly rectifying potassium channel KCNH2 (Q12809 whole entry): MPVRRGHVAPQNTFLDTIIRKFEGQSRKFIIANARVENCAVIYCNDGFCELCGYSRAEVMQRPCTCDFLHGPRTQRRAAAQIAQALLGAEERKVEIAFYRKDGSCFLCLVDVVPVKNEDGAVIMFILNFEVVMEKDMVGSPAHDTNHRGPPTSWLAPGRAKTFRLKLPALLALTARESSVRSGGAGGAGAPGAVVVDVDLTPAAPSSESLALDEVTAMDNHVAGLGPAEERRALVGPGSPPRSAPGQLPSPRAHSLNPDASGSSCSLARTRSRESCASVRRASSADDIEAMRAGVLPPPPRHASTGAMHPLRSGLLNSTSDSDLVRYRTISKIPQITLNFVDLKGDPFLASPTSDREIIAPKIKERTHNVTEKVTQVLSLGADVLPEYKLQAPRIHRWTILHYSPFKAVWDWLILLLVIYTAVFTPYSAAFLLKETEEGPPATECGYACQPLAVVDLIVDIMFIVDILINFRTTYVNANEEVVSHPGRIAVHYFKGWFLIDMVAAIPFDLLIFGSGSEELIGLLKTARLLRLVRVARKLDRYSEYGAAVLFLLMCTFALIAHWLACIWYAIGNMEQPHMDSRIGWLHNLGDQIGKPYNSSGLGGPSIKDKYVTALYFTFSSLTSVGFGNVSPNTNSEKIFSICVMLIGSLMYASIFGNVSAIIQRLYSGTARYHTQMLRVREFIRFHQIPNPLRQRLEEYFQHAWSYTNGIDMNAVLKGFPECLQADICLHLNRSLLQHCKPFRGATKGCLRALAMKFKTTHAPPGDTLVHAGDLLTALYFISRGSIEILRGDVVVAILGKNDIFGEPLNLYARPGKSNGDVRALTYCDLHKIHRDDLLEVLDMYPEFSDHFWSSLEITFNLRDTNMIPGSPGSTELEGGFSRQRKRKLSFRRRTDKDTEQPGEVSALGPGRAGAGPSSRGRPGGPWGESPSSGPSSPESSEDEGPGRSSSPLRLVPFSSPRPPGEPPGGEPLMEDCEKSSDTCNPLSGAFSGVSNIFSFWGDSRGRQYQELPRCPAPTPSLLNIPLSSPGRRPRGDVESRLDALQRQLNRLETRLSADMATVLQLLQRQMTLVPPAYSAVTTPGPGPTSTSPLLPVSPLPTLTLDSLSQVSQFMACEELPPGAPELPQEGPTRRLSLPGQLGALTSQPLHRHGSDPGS

Compound	Ratio [1] [%]	Activity (HT-22 [2]) [%]	Activity (HT-22 [3]) [%]	viability at 24 h, 5 µM [4] [%]	IC50 [5] [µM]
CC(C)(C)NC(=O)Nc1nccnc1OCc1cccc(F)c1	55				
O=C(NCCCl)Nc1nccnc1OCc1cccc(Cl)c1	73				
CC(C)(C)CC(C)(C)NC(=O)Nc1nccnc1OCc1cccc(F)c1	29	98.9	32.9		
O=C(Nc1ccccc1)Nc1nccnc1OCc1cccc(F)c1	30				
O=C(Nc1ccccc1)Nc1nccnc1OCc1ccccc1	44				
CC(C)(C)CC(C)(C)NC(=O)Nc1nccnc1OCc1ccc(F)cc1	17				
O=C(NCc1ccccc1)Nc1nccnc1OCc1ccccc1Cl	33	96.9	71.3	84.8	
O=C(Nc1ccc(Cl)c(Cl)c1)Nc1nccnc1OCc1ccccc1	29	148.6	71.2	139	11.3
O=C(Nc1cccc(Cl)c1)Nc1nccnc1OCc1ccccc1Cl	55				
CC(C)(C)CC(C)(C)NC(=O)Nc1nccnc1OCc1ccccc1Cl	59				
CC(C)(C)NC(=O)Nc1nccnc1OCc1ccccc1	51				
O=C(NCCCl)Nc1nccnc1OCc1ccccc1	53				
CN1CCN(CCNC(=O)Nc2nccnc2OCc2ccccc2)CC1	43	97.2	0.7		
CCNC(=O)Nc1nccnc1OCc1cccc(Cl)c1	60				
O=C(NCCCl)Nc1nccnc1OCc1ccccc1Cl	72				
O=C(Nc1cccc(Cl)c1)Nc1nccnc1OCc1cccc(F)c1	39				
CC(C)(C)CC(C)(C)NC(=O)Nc1nccnc1OCc1ccc(Cl)cc1	35	85.7	-1.7		
CN1CCN(CCNC(=O)Nc2nccnc2OCc2ccccc2Cl)CC1	34				
CN1CCN(CCNC(=O)Nc2nccnc2OCc2cccc(Cl)c2)CC1	34	96.1	17.7		
O=C(Nc1cccc(F)c1)Nc1nccnc1OCc1cccc(Cl)c1	50				
O=C(Nc1cccc(Cl)c1)Nc1nccnc1OCc1cccc(Cl)c1	29	85.4	-3.5		
CC(C)(C)NC(=O)Nc1nccnc1OCc1ccccc1Cl	28	55.3			
O=C(Nc1ccccc1)Nc1nccnc1OCc1cccc(Cl)c1	59				
O=C(NCCN1CCNCC1)Nc1nccnc1OCc1ccccc1Cl	37	70			
O=C(Nc1ccccc1)Nc1nccnc1OCc1ccccc1Cl	39	66.9			
O=C(Nc1nccnc1OCc1ccccc1)NC1CCCCCC1	33	103.4	45.7	59	
NC(=O)CN1CCCC1=O [PIRACETAM]		88	127		
O=C(Nc1nccnc1OCc1ccc(Cl)cc1)Nc1cccc2ccccc12	60				
CC(C)(C)CC(C)(C)NC(=O)Nc1nccnc1OCc1ccccc1	25	86	-59		
